Shown are actives, neighbours in structure and some others; about 2.3% of the full set was active somewhere.
ADAM17 inh = inhibits human ADAM17; P78536; inhibition, % at 6.95 µM; actives 0.83% (n = 370,000); recombinant ADAM17, EDANS/DABCYL FRET peptide cleavage;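 active means inhibition above the mean of compounds lying between control limits plus 3 SD, set per campaign, cut at about 8.5% in these data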;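 further: 0% = DMSO-only wells as the low control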
Target sequence (P78536 215-824 limits assumed): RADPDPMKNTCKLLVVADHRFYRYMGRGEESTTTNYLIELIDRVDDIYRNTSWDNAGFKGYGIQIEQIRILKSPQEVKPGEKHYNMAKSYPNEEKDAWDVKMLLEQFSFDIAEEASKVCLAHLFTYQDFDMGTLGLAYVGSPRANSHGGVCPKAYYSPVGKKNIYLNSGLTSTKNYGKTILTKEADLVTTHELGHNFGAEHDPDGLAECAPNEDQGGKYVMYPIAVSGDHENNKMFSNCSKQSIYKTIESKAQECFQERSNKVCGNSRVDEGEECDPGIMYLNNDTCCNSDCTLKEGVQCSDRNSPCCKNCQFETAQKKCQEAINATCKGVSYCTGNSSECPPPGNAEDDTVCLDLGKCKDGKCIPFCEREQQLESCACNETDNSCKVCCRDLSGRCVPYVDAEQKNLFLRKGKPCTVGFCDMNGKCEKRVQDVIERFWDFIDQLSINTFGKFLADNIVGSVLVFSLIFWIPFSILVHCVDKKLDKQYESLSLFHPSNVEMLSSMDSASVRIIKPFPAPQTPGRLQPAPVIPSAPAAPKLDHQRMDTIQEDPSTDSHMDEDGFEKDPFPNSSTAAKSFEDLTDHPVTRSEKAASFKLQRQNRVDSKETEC
ADAM10 inh = inhibits human ADAM10; O14672; recombinant ADAM10, EDANS/DABCYL FRET peptide cleavage, 3 h; inhibition, % at 7 µM; actives 0.62% (n = 370,000); AID 720582;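 active means inhibition above a per-campaign cutoff equal to the mean of compounds falling between control-based bounds plus 3 SD, cut at about 20% in these data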;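 further: 0% = DMSO wells while the 100% control is not disclosed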
Tn6 DDE FP = disrupts Tn6 cyclic peptide binding to fibrin D-Dimer-E complex; P02675; Fibrin DD(E) TRITC-Tn6 fluorescence polarization displacement; inhibition, % at 8.3 µM; actives 0.21% (n = 370,000); AID 720509;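 active means inhibition above a per-campaign cutoff: mean of compounds within control limits plus 3 SD, cut at about 15% in these data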;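 further: 0% = median of all compound wells on the plate and 100% = blocking peptide control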
PLC-gamma1 inh = PLC-gamma1 (human) inhibition, primary screen; purified PLC-gamma1, fluorogenic substrate, fluorescence; P19174; inhibition, % at 12.2 µM; actives 0.84% (n = 370,000); AID 720700; in the data active means inhibition above about 9.5%
PLCb3 inh = inhibitors of human phospholipase C beta3; Q01970; Purified PLC-beta3, fluorogenic substrate, fluorescence; inhibition, % at 12.2 µM; actives 0.18% (n = 370,000); AID 720704; in the data active means inhibition above about 11%;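 further: 0% = median of compound wells on plate and 100% = full blocker control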
DDE Tn7 FP inh = inhibitors of Tn7 peptide binding to human fibrin DD(E); P02675; FP displacement of FITC-Tn7 peptide from fibrin DD(E); 0% = median of compound wells per plate; inhibition, % at 8.3 µM; actives 0.13% (n = 370,000); AID 720508;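 active means inhibition above the mean of compounds falling within the control limits plus 3 SD of them, cut at about 14% in these data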;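 further: 0% = plate median of compound wells and 100% = 10 µM Aha-Tn7 peptide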
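Assay system: human fibrin DD(E) protein / Input: 2 µM fibrin DD(E) / Benchmarks: high control of 10 µM Aha-Tn7 peptide / Measured by: fluorescence polarization of the labelled Tn7 tracer / Medium: Tris buffer with calcium and detergent, pH 7.8 / Timing: 10 min compound pre-incubation, 3 h probe incubation at room temperature / Repeats: one replicate per compound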
ADAM10 confirm = human ADAM10 inhibition, confirmation | shares compounds with ADAM10 inh | ADAM10 QFRET peptide cleavage, EDANS fluorescence | inhibition, % at 6.95 µM | actives 1% (n = 2,100);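 active means inhibition above about 20% chosen separately for each screening run, limit read from the data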;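 further: 0% = DMSO wells and 100% = marimastat wells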
ADAM17 counter = ADAM17 inhibition, counter-screen for ADAM10 exosite hits. shares compounds with ADAM10 inh. AID 743214. inhibition, % at 6.95 µM. ADAM17 QFRET peptide cleavage, EDANS fluorescence. actives 0.5% (n = 2,100);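 active means mean triplicate inhibition above the solvent-only control wells' mean plus 3 SD, cut at about 12% in these data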;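 further: 0% = DMSO wells and 100% = marimastat wells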
ADAM10 counter = ADAM10 inhibition, counter-screen for ADAM17 exosite hits; recombinant ADAM10, EDANS/DABCYL FRET peptide cleavage, 3 h; shares compounds with ADAM17 inh; actives 47% (n = 2,900); AID 743256; inhibition, % at 6.95 µM;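 active means mean inhibition over the triplicate runs exceeds the activity threshold set in the earlier primary screen, cut at about 20% in these data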;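 further: 0% = DMSO wells and 100% = marimastat wells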
ADAM17 confirm = confirmation of inhibitors of human ADAM17. shares compounds with ADAM17 inh. recombinant ADAM17, EDANS/DABCYL QFRET peptide cleavage. inhibition, % at 6.95 µM. actives 65% (n = 2,900);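 active means mean inhibition across replicates above the hit cutoff set in the primary screen, cut at about 8.5% in these data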;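 further: 0% = DMSO wells and 100% = marimastat wells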
The depositor's hits bear a star; . = no result given.

SMILES | ADAM17 inh | ADAM10 inh | Tn6 DDE FP | PLC-gamma1 inh | PLCb3 inh | DDE Tn7 FP inh | ADAM10 confirm | ADAM17 counter | ADAM10 counter | ADAM17 confirm
O=C(NCC1CC1)c1cc2c(c(-c3cccc(-c4ccccc4F)c3)n1)[C@@H](CCO)N(C(=O)CC1CC1)C2 | 10* | 35* | 1 | 7 | 3 | -7 | 2 | 2 | 11 | 9.6*
O=C(CCl)NC1CCCCN(Cc2ccc(OC(F)(F)F)cc2)C1=O (centres undefined) | -3 | -5 | -4 | -2 | 2 | 4 | . | . | . | .
COc1ccc(CNC(=O)O[C@H]2CC[C@@]34CCCN3C(=O)CCC[C@H]4C2)cc1OC | 0 | 1 | 2 | 2 | 2 | -3 | . | . | . | .
O=C(CNc1cccc(Br)c1)Nc1ccc(S(=O)(=O)N2CCCCC2)cc1 | 16* | 27* | -3 | 7 | 0 | -3 | 8 | 3 | 32* | 21*
O=C(Nc1ccc(Nc2ccccc2)cc1)C(Cl)(Cl)Cl | 9.8* | 26* | -8 | 2 | 6 | -1 | 5 | 1 | 8 | 4
N#CCCN(C(=O)COC(=O)c1ccc(CNS(=O)(=O)c2ccc(F)c(Cl)c2)cc1)c1ccc(F)cc1 | 12* | 21* | -8 | 5 | 7 | -11 | 2 | 0 | 35* | 22*
COc1cc(/C=C2\CCCc3c2nc2ccccc2c3C(=O)O)cc(Br)c1O | -4 | 0 | 5 | -89 | -145 | -2 | . | . | . | .
Cc1cccc(NS(=O)(=O)c2ccc(C3CCCCC3)cc2)c1 | 16* | 32* | -4 | 6 | 4 | 0 | 10 | 4 | 24* | 15*
O=C(Nc1ccc(NC(=O)c2ccccc2Cl)c(Cl)c1)c1ccccn1 | -24 | 7 | -2 | -2 | -2 | -7 | . | . | . | .
CCc1nc(N2CCN(C(=S)NCCCOC)CC2)c2c3c(sc2n1)CCCC3 | 14* | 20* | -10 | 4 | 2 | -2 | 4 | 2 | 13 | 8
O=C(CN1C(=O)NC(Cc2c[nH]c3ccccc23)C1=O)Nc1cccc(S(=O)(=O)N2CCCCCC2)c1 (centres undefined) | 11* | 21* | -9 | 6 | 8 | -1 | 4 | 1 | 28* | 17*
CC(C)(C)S(=O)N1Cc2cc(C(=O)NCC(F)(F)F)nc(-c3cccc(-c4cccc(F)c4)c3)c2[C@@H]1CCO (some centres undefined) | 15* | 27* | 4 | 6 | 4 | -9 | 0 | 0 | 11 | 6
CCCCC[C@@H](C)N1C[C@@H](COCc2ccccc2)Oc2cc(N3CCC[C@H]3C(N)=O)ccc2S1(=O)=O | 16* | 28* | -9 | 3 | 4 | -8 | 10 | 3 | 22* | 14*
COc1ccc(CCN2C(=O)c3[nH]nc(-c4ccccc4O)c3C2c2cccc(O)c2)cc1OC (centres undefined) | 9.1* | 30* | -8 | 5 | 2 | -5 | 0 | 0 | 33* | 14*
O=C(NCC1COc2ccccc2O1)c1cccc(S(=O)(=O)N2CCN(c3ccccc3)CC2)c1 (centres undefined) | 9.9* | 21* | 1 | -1 | -5 | -2 | 6 | 2 | 13 | 13*
COc1cccc(C(O)c2nc(-c3ccc(F)cc3OC)cs2)c1 (centres undefined) | 11* | 30* | 4 | 5 | 3 | 5 | 3 | 1 | 11 | 8.8*
CC(C)CN1CN2Cc3ccccc3C2CS1(=O)=O (centres undefined) | -7 | -10 | -3 | -6 | -14 | 8 | . | . | . | .
Cc1ccccc1NS(=O)(=O)c1cc(S(C)(=O)=O)ccc1C | 1 | -5 | -2 | 1 | 2 | 5 | . | . | . | .
O=[N+]([O-])c1ccccc1C=Nn1c(-c2cc(-c3ccccc3)n[nH]2)n[nH]c1=S | -3 | -8 | -2 | -6 | -10 | 2 | . | . | . | .
O=C1c2ccsc2SCCN1Cc1cccc(Cl)c1 | -3 | 4 | 4 | 2 | 0 | -2 | . | . | . | .
O=C(CSc1nc(NS(=O)(=O)c2ccccc2)cc(=O)[nH]1)Nc1ccc(Cl)cc1 | -1 | -4 | -7 | 1 | -4 | 1 | . | . | . | .
O=C(COc1ccc(Br)cc1)N1CCN(c2ccc([N+](=O)[O-])c(N3CCCCC3)c2)CC1 | 11* | 24* | 3 | 5 | 5 | -3 | 8 | 1 | 32* | 18*
CC(C)C(NS(=O)(=O)c1c(Cl)cccc1Cl)C(=O)OCC(=O)c1c[nH]c2ccccc12 (centres undefined) | 15* | 28* | -9 | -6 | -2 | -5 | 6 | 2 | 19 | 14*
Cc1cnc(CN(C)C(=O)C2CCC(=O)N(CCc3ccccc3)C2)[nH]1 (centres undefined) | 3 | -1 | 0 | 4 | -2 | -3 | . | . | . | .
CC(=O)Nc1ccc(N(CC(O)Cn2c3ccccc3c3ccccc32)S(=O)(=O)c2ccc(C)cc2)cc1 (centres undefined) | 10* | 29* | -1 | -1 | -1 | -5 | 10 | 4 | 41* | 23*
O=C(COC(=O)c1cccc(NS(=O)(=O)c2ccc(F)c(F)c2)c1)NC(=O)NC1CCCCC1 | 13* | 28* | 7 | 6 | 4 | -7 | 7 | 2 | 18 | 10*
Cc1cc2cc(CNC(=O)CCC(=O)O)ccc2n1C | -7 | -19 | 9 | -13 | -23 | -5 | . | . | . | .
CCC[C@H]1[C@@H](OC(=O)NCc2ccc(Cl)c(Cl)c2)CC[C@@]23CCCN2C(=O)CCC[C@@H]13 | 0 | -2 | -6 | 2 | -4 | -1 | . | . | . | .
